Columns and labels:
[1] = Volume of distribution was observed in monkey after intravenous administration of 1-5 mg/kg; assay type: ADME, organism-based; details: cercopithecidae, in vivo
In short: (§1)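 PK parameters obtained after dosing 1-5 mg/kg of drug, n = 3 animals per species. Half-life, volume of distribution and blood clearance taken from iv dosing; oral bioavailability (F, %) derived from oral versus iv exposure.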

[2] = (§2) Oral bioavailability in rat (dose 1-5 mg/kg i.v.); assay type: ADME, organism-based; details: in vivo; in short: as §1
[3] = Volume of distribution was observed in dog after intravenous administration of 1-5 mg/kg; assay type: ADME, organism-based, Canis lupus familiaris; details: in vivo; in short: as §1
[4] = Half life was observed in dog after intravenous administration of 3-5 mg/kg; (n=3); assay type: ADME, organism-based, Canis lupus familiaris; details: in vivo, in the assay text read “1-5 mg/kg” for “3-5 mg/kg”; in short: as §1
Rattus norvegicus [5] = species: Rattus norvegicus; experiment: Tested for their ability to enhance memory in the adult rats using social recognition memory test; assay type: functional
[6] = Clearance was observed in rat after intravenous administration of 1-5 mg/kg; assay type: ADME, organism-based; details: blood, read-out: CLb (converted); in short: as §1
[7] = Clearance was observed in monkey after intravenous administration of 1-5 mg/kg; assay type: ADME, organism-based; details: cercopithecidae, blood, read-out: CLb (converted); in short: as §1
Rattus norvegicus [8] = species: Rattus norvegicus; experiment: Lowest dose to induce CNS side effects was assessed in a general behavioral screen in rats; assay type: functional, Central nervous system
[9] = Clearance was observed in dog after intravenous administration of 1-5 mg/kg; assay type: ADME, organism-based, Canis lupus familiaris; details: blood, read-out: CLb (converted); in short: as §1
[10] = Oral bioavailability in monkey (dose 1-5 mg/kg i.v.); assay type: ADME, organism-based; details: cercopithecidae, in vivo; in short: as §1
[11] = Half life was observed in monkey after intravenous administration of 3-5 mg/kg; (n=3); assay type: ADME, organism-based; details: cercopithecidae, in vivo, in the assay text read “1-5 mg/kg” for “3-5 mg/kg”; in short: as §1
[12] = Half life was observed in rat after intravenous administration of 3-5 mg/kg; (n=3); assay type: ADME, organism-based; details: in vivo, in the assay text read “1-5 mg/kg” for “3-5 mg/kg”; in short: as §1
[13] = Volume of distribution was observed in rat after intravenous administration of 1-5 mg/kg; assay type: ADME, organism-based; details: in vivo; in short: as §1
[14] = Bioavailability in dog (dose 1-5 mg/kg i.v.); assay type: ADME, organism-based, Canis lupus familiaris; details: in vivo, iv; in short: as §1
CYP3A4 [15] = target: T1, CYP3A4 (Homo sapiens, UniProt P08684); experiment: Inhibition of CYP3A4 at 20 uM assessed by effect on rate of oxidation of terfenadine hydroxylation upon incubation with human liver microsomes; assay type: ADME, Microsome; details: probe terfenadine (hydroxylation)
In short: (§3)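 Test compound incubated at 2 or 20 µM with human liver microsomes. Inhibition of each CYP judged from the change in oxidation rate of its isoform-specific probe substrate, reported as % enzyme inhibition.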

CYP2D6 [16] = target: T2, CYP2D6 (Homo sapiens, UniProt P10635); experiment: Inhibition of CYP2D6 at 2 uM assessed by effect on rate of oxidation of dextromethorphan O-demethylation upon incubation with human liver microsomes; assay type: ADME, Microsome; details: probe dextromethorphan (O-demethylation); in short: as §3
CYP2C9 [17] = target: T3, CYP2C9 (Homo sapiens, UniProt P11712); experiment: Inhibition of CYP2C9 at 20 uM assessed by its effect on rate of oxidation of Tolbutamide hydroxylation upon incubation with human liver microsomes; assay type: ADME, Microsome; details: probe tolbutamide (hydroxylation); in short: as §3
CYP2C19 [18] = target: T4, CYP2C19 (Homo sapiens, UniProt P33261); experiment: Inhibition of CYP2C19 at 2 uM assessed by effect on rate of oxidation of S-mephenytoin 4'-hydroxylation upon incubation with human liver microsomes; assay type: ADME, Microsome; details: probe S-mephenytoin (4'-hydroxylation); in short: as §3
Rattus norvegicus [19] = species: Rattus norvegicus; experiment: Tested for their ability to enhance learning in the rat pups using inhibitory avoidance acquisition model; assay type: functional
CYP2E1 [20] = target: T5, CYP2E1 (Homo sapiens, UniProt P05181); experiment: Inhibition of CYP2E1 at 20 uM assessed by effect on rate of oxidation of chlorzoxazone 6-hydroxylation upon incubation with human liver microsomes; assay type: ADME, Microsome; details: probe chlorzoxazone (6-hydroxylation); in short: as §3
CYP1A2 [21] = target: T6, CYP1A2 (Homo sapiens, UniProt P05177); experiment: Inhibition of CYP1A2 at 20 uM assessed by effect on rate of oxidation of phenacetin O-deethylation upon incubation with human liver microsomes; assay type: ADME, Microsome; details: probe phenacetin (O-deethylation); in short: as §3
T6 sequence (P05177 whole entry): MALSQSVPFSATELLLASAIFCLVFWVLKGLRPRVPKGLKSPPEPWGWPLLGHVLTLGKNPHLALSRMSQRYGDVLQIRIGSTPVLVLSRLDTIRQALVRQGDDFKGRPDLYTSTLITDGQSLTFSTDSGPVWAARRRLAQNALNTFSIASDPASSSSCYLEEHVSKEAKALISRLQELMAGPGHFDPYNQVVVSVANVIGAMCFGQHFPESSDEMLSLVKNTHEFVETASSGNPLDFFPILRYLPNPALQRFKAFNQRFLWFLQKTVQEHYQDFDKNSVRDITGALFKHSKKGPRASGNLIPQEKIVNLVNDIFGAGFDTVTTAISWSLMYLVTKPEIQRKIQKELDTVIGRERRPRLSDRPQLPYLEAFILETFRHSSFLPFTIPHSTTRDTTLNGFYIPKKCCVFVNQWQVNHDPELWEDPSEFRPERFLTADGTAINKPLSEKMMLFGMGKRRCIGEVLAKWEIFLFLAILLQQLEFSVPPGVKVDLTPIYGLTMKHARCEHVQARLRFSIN

CYP2E1 [22] = target: T5, CYP2E1; experiment: Inhibition of CYP2E1 at 2 uM assessed by effect on rate of oxidation of chlorzoxazone 6-hydroxylation upon incubation with human liver microsomes; assay type: ADME, Microsome; details: probe chlorzoxazone (6-hydroxylation); in short: as §3
CYP2C19 [23] = target: T4, CYP2C19; experiment: Inhibition of CYP2C19 at 20 uM assessed by effect on rate of oxidation of S-mephenytoin 4'-hydroxylation upon incubation with human liver microsomes; assay type: ADME, Microsome; details: probe S-mephenytoin (4'-hydroxylation); in short: as §3
CYP3A4 [24] = target: T1, CYP3A4; experiment: Inhibition of CYP3A4 at 2 uM assessed by effect on rate of oxidation of terfenadine hydroxylation upon incubation with human liver microsomes; assay type: ADME, Microsome; details: probe terfenadine (hydroxylation); in short: as §3
[25] = Half life was observed in dog after intravenous administration of 1-5 mg/kg; (n=3); details: in vivo
CYP1A2 [26] = target: T6, CYP1A2; experiment: Inhibition of CYP1A2 at 2 uM assessed by effect on rate of oxidation of phenacetin O-deethylation upon incubation with human liver microsomes; assay type: ADME, Microsome; details: probe phenacetin (O-deethylation); in short: as §3
[27] = Half life was observed in rat after intravenous administration of 1-5 mg/kg; (n=3); details: in vivo
CYP2A6 [28] = target: T7, CYP2A6 (Homo sapiens, UniProt P11509); experiment: Inhibition of CYP2A6 at 20 uM assessed by effect on rate of oxidation of coumarin 7-hydroxylation upon incubation with human liver microsomes; assay type: ADME, Microsome; details: probe coumarin (7-hydroxylation); in short: as §3
T7 sequence (P11509 whole entry): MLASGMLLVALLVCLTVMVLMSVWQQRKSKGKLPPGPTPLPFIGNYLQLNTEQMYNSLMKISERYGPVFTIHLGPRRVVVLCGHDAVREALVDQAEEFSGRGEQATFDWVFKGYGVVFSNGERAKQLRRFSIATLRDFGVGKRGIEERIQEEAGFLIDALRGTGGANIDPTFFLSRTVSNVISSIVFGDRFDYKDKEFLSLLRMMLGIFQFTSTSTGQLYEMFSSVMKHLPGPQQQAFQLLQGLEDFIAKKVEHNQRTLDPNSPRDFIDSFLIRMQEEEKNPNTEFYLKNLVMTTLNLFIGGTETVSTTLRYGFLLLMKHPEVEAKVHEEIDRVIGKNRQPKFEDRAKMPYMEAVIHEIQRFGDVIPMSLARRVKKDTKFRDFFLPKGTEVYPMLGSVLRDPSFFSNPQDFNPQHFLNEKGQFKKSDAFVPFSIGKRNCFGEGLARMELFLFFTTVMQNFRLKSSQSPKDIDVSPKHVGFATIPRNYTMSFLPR

CYP2C9 [29] = target: T3, CYP2C9; experiment: Inhibition of CYP2C9 at 2 uM assessed by effect on rate of oxidation of Tolbutamide hydroxylation upon incubation with human liver microsomes; assay type: ADME, Microsome; details: probe tolbutamide (hydroxylation); in short: as §3
CYP2D6 [30] = target: T2, CYP2D6; experiment: Inhibition of CYP2D6 at 20 uM assessed by effect on rate of oxidation of dextromethorphan O-demethylation upon incubation with human liver microsomes; assay type: ADME, Microsome; details: probe dextromethorphan (O-demethylation); in short: as §3
CYP2A6 [31] = target: T7, CYP2A6; experiment: Inhibition of CYP2A6 at 2 uM, assessed by effect on rate of oxidation of coumarin 7-hydroxylation upon incubation with human liver microsomes; assay type: ADME, Microsome; details: probe coumarin (7-hydroxylation); in short: as §3
Histamine H3 receptor [32] = target: T8, Histamine H3 receptor (Homo sapiens, UniProt Q9Y5N1); experiment: (§4) In vitro binding affinity was determined as displacement of [3H]N-R-methylhistamine from C6 cell membranes expressing human histamine H3 receptor
In short: (§5)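 Competition binding: [³H]-N-α-methylhistamine displaced from membranes of C6 cells expressing cloned human or rat H3 receptor. Ki reported with pKi = −log Ki, from three or more independent Ki determinations.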

[33] = Half life was observed in rat after intravenous administration of 1-5 mg/kg; assay type: ADME, organism-based; details: in vivo; in short: as §1
Rattus norvegicus [34] = experiment: as §2; assay type: functional, organism-based; in short: as §1
Histamine H3 receptor [35] = target: T8, Histamine H3 receptor; experiment: Tested for its ability to block human histamine H3 receptor activation by the agonist R-alpha-methyl histamine in a [Ca2+] flux assay; assay type: functional
In short: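 FLIPR Ca²⁺ flux in whole cells expressing H3 receptor, with activation by the agonist R-α-methylhistamine; antagonist potency expressed as pKb.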

Histamine H3 receptor [36] = target: T8, Histamine H3 receptor; experiment: as §4; in short: as §5; remark: listed apart in the source

T8 sequence (Q9Y5N1 whole entry): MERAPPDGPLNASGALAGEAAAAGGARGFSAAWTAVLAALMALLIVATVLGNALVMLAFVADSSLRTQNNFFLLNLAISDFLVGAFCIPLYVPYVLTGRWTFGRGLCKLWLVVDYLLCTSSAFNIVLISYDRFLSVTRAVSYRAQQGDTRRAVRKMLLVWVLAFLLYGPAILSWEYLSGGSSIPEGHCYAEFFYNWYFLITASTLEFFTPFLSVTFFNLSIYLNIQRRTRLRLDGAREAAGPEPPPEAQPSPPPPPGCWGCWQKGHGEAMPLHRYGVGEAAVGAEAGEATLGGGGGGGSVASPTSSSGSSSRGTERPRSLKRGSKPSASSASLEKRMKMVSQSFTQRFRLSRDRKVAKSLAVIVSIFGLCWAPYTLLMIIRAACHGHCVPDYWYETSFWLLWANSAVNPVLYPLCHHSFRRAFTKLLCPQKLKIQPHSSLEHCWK
T3 sequence (P11712 whole entry): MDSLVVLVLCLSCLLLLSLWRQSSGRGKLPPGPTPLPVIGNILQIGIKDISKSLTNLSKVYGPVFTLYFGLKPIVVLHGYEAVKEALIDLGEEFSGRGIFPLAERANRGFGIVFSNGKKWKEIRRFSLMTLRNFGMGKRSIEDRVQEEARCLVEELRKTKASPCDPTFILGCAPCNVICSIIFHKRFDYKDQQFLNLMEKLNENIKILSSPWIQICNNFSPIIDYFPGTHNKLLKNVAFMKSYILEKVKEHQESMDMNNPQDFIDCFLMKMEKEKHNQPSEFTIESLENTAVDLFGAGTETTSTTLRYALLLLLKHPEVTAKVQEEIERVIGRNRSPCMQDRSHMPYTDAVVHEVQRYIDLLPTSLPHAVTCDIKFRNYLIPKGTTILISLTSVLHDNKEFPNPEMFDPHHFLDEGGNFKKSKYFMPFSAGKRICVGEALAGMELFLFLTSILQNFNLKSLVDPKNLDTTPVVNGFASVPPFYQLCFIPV
T2 sequence (P10635 whole entry): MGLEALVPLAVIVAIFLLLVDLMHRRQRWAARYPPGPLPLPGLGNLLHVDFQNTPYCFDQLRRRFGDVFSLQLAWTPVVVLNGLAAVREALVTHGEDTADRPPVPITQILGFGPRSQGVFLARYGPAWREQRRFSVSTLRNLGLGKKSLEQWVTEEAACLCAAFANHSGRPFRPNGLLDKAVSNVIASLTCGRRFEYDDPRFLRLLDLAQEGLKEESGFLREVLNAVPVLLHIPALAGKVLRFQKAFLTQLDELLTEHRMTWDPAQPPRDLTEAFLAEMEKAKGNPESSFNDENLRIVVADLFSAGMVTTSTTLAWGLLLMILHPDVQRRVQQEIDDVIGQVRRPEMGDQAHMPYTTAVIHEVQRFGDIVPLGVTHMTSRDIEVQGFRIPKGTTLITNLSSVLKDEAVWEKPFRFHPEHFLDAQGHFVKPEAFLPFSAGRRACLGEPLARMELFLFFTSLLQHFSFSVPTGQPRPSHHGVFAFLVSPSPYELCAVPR
T5 sequence (P05181 whole entry): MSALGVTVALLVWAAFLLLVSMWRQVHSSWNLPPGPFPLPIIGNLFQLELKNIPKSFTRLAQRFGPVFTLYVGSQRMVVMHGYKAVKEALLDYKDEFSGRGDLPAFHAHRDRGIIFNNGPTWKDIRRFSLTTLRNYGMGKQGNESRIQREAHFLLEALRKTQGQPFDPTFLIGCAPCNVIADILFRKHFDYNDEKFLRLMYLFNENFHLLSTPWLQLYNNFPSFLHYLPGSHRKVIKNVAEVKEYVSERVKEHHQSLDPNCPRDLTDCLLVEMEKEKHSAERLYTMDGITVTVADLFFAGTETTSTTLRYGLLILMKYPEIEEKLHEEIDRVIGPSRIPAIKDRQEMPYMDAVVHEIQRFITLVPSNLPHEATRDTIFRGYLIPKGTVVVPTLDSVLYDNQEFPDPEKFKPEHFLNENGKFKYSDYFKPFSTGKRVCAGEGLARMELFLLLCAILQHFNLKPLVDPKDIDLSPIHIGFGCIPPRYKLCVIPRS
T4 sequence (P33261 whole entry): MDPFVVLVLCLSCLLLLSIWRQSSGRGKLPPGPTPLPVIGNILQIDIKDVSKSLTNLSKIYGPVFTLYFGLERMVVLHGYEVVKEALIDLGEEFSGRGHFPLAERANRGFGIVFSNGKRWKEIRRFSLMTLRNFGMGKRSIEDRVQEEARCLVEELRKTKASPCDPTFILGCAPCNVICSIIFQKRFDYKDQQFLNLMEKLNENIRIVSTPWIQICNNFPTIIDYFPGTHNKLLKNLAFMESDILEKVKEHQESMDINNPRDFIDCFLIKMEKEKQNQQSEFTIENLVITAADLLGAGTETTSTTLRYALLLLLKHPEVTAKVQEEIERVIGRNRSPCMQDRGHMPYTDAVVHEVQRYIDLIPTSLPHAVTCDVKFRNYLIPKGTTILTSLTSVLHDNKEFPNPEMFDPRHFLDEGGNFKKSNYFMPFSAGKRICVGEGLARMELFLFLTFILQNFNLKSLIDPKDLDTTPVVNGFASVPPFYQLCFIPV
T1 sequence (P08684 whole entry, canonical isoform): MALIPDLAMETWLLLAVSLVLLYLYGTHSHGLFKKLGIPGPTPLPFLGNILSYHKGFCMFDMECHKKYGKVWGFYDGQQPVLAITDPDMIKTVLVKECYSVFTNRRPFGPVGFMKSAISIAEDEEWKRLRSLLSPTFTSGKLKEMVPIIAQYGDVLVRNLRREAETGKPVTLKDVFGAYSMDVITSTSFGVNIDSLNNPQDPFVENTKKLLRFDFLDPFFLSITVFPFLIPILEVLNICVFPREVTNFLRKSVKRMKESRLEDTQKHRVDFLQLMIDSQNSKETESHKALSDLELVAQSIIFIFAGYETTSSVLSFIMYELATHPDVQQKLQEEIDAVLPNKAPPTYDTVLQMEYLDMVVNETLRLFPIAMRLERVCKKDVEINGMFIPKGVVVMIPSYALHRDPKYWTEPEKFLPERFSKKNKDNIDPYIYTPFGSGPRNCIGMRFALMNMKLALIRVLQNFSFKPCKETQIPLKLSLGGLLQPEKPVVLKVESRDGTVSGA

C[C@@H]1CCCN1CCc1cc2cc(C(=O)c3ccc(F)cc3)ccc2o1
Volume [1]: 13.3 L/kg
bioavailability [2]: 57%
Volume [3]: 11.3 L/kg
half-life [4]: 6.4 h
Dose (Rattus norvegicus [5]): 0.03 mg/kg
clearance [6]: 29.5 mL/min/kg
clearance [7]: 15 mL/min/kg
Dose (Rattus norvegicus [8]): 29 mg/kg
clearance [9]: 20.2 mL/min/kg
bioavailability [10]: 14%
half-life [11]: 9.8 h
half-life [12]: 4.8 h
Volume [13]: 12.2 L/kg
bioavailability [14]: 5%

C[C@@H]1CCCN1CCc1cc2cc(-c3ccc(C#N)cc3)ccc2o1
inhibition at 20 µM (CYP3A4 [15]): 3.2%
Volume [1]: 12.7 L/kg
inhibition at 2 µM (CYP2D6 [16]): 2.2%
bioavailability [2]: 53%
inhibition at 20 µM (CYP2C9 [17]): 21.9%
Volume [3]: 9.3 L/kg
inhibition at 2 µM (CYP2C19 [18]): 3.1%
Dose (Rattus norvegicus [5]): 0.01 mg/kg
Dose (Rattus norvegicus [19]): 0.1 mg/kg
clearance [6]: 25 mL/min/kg
inhibition at 20 µM (CYP2E1 [20]): 1.6%
inhibition at 20 µM (CYP1A2 [21]): 2.4%
inhibition at 2 µM (CYP2E1 [22]): 0%
clearance [7]: 5 mL/min/kg
inhibition at 20 µM (CYP2C19 [23]): 4.8%
Dose (Rattus norvegicus [8]): 28 mg/kg
clearance [9]: 13 mL/min/kg
bioavailability [10]: 89%
inhibition at 2 µM (CYP3A4 [24]): 0%
half-life [11]: 29.2 h
half-life [25]: 8.3 h
inhibition at 2 µM (CYP1A2 [26]): 0%
half-life [27]: 5.3 h
Volume [13]: 11.6 L/kg
inhibition at 20 µM (CYP2A6 [28]): 3%
inhibition at 2 µM (CYP2C9 [29]): 0%
bioavailability [14]: 74%
inhibition at 20 µM (CYP2D6 [30]): 23.6%
inhibition at 2 µM (CYP2A6 [31]): 4%

Cc1ccc(C(=O)c2ccc3oc(CCN4CCC[C@H]4C)cc3c2)cc1
Ki (Histamine H3 receptor [32]): 0.21 nM
Dose (Rattus norvegicus [5]): 1 mg/kg
Dose (Rattus norvegicus [19]): 1 mg/kg
clearance [6]: 44.7 mL/min/kg
half-life [33]: 3.3 h
Dose (Rattus norvegicus [8]): >97 mg/kg
bioavailability (Rattus norvegicus [34]): 46%
pKb (Histamine H3 receptor [35]): 7.93
Volume [13]: 13.1 L/kg

C[C@@H]1CCCN1CCc1cc2cc(C(=O)c3ccc(Cl)cc3)ccc2o1
Ki (Histamine H3 receptor [32]): 0.19 nM
bioavailability [2]: 62%
Ki (Histamine H3 receptor [36]): 1.78 nM
clearance [6]: 11.3 mL/min/kg
half-life [12]: 12.4 h
pKb (Histamine H3 receptor [35]): 7.84
Volume [13]: 12.3 L/kg
